Jurkat NFkB inh = inhibitors of the PMA/ionomycin-induced NF-kB reporter in Jurkat cells. hit rate 0.53% among 330,000. PMA/ionomycin-induced NF-kB luciferase reporter, luminescence. inhibition, % at 4 µM; in the data active = inhibition above about 50%
NR2E3 ag-1 = agonists of human NR2E3 nuclear receptor. CHO-S Gal4-NCOR/VP16-NR2E3 two-hybrid, luciferase. AID 602229. inhibition of corepressor binding, % at 3.98 µM. hit rate 0.35% among 360,000;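 active = inhibition above the mean of all tested compounds plus 3 SD, cut at about 70% in these data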;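 note: 0% = DMSO with NR2E3 transfected cells and 100% = cells lacking NR2E3 construct; higher means lower luciferase signal from less NR2E3 corepressor binding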
Target sequence (Q9Y5X4 whole entry, looked up, the tested form may be a part): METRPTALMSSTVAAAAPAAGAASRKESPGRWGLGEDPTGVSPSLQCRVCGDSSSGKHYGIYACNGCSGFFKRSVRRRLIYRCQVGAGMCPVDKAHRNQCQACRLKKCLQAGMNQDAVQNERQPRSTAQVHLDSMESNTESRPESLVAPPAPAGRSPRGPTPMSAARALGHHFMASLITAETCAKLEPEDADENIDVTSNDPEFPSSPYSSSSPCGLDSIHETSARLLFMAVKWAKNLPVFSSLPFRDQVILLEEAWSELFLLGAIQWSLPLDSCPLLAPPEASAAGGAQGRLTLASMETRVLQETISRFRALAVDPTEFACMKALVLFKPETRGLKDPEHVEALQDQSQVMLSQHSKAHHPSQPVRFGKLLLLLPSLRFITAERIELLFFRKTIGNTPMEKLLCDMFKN
NR2E3 ag-2 = NR2E3 (human) agonism. inhibition of corepressor binding, % at 4.78 µM. hit rate 0.12% among 320,000. GST-NR2E3/biotin-RetCOR TR-FRET, 1536-well. Q9Y5X4;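 active = percent inhibition above the cutoff of mean plus 3 SD of all tested compounds, set per screening campaign, cut at about 20% in these data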;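 note: 0% = DMSO wells and 100% = biotin wells as full block of FRET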
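system = GST-tagged NR2E3 plus biotinylated RetCOR corepressor | input = 1.35 nM GST-NR2E3 | also added = 7 nM biotin-RetCOR | schedule = 5 h incubation at 4 °C | measured by = TR-FRET with europium anti-GST and streptavidin-D2, 340 nm excitation | read-out = percent loss of FRET ratio relative to control wells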
aDG glyco act = increases alpha dystroglycan glycosylation. Pro5-aDG cells, alpha-DG glycosylation AlphaScreen (IIH6); 0% Pro5, 100% B10-LARGE cell signal. activation, % at 10 µM. hit rate 0.22% among 360,000. AID 624168;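 active = activation of at least 8% versus controls, or a plate z-score of at least 8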;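 note: Pro5 are CHO cells carrying HIG-tagged alpha-DG that lacks glycosylation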
MPTP block = inhibitors of mitochondrial permeability transition pore. inhibition, % at 10 µM. AID 602449. isolated mouse mitochondria, Ca2+ swelling absorbance, 30 min. hit rate 1.4% among 360,000;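 active = inhibition of 50% or more, scaled per plate between neutral and stimulator controls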;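 note: 0% = DMSO wells given calcium and 100% = 1 mM EGTA wells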
697 NFkB inh = lowers PMA/ionomycin-induced NF-kB signal in 697 B cells; 697 B-cell NF-kB luciferase reporter, 16 h; inhibition, % at 4 µM; hit rate 0.33% among 330,000; AID 435022; in the data active = inhibition above about 35%
Jurkat NFkB conf = lowers PMA/ionomycin-induced NF-kB signal in Jurkat cells. shares compounds with Jurkat NFkB inh. Jurkat NF-kB luciferase, 16 h. inhibition, % at 4 µM. hit rate 27% among 2,700. AID 435020;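 active = inhibition reaching about 45% at 4 µM in either replicate, limit read from the data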;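 note: plate controls were PMA/ionomycin stimulated DMSO wells for no effect and unstimulated DMSO wells for full effect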
* hit, by the source's call; x = no result given. Sampled rows, rich in hits. Any-hit rate of the full collection: about 2.4%.

SMILES	Jurkat NFkB inh	NR2E3 ag-1	NR2E3 ag-2	aDG glyco act	MPTP block	697 NFkB inh	Jurkat NFkB conf
O=C(CCc1nc2ccccc2c(=O)[nH]1)OCCOc1ccc(Cl)cc1	6	6	-1	0	-1	9	x
CCOC(=O)c1c(N)sc(C(=O)Nc2ccccc2F)c1C	-186	-138	3	0	0	-175	-146
COc1cc2nc(N(CCCN(C)C)C(=O)c3ccc(S(=O)(=O)N4CCc5ccccc5C4)cc3)sc2cc1OC	-7	-7	-1	1	30	5	x
COc1ccc(-c2oc(=O)c3cc(OC)c(OC)cc3c2/C=C/c2ccc(OC(C)=O)cc2)cc1	2	1	x	0	1	1	x
COc1cccc(NC(=O)c2ccc3c(c2)CCCC3)c1	-153	-23	-1	0	-2	-21	-118
COC(=O)C1=C(C)N(c2cc(C)cc(C)c2)/C(=C/c2ccc(O)cc2)C1=O	7	13	0	1	6	-9	x
O=C(O)/C=C/c1cn(-c2ccccc2)nc1-c1cc2ccccc2oc1=O	-164	-146	-2	0	0	-154	-95
Cc1ccc(NC(=O)CN(C)C(=O)COc2cccc3ccc(C)nc23)cc1	-192	2	x	0	-1	-5	13
COc1ccc(S(=O)(=O)N2CCN(C(=O)c3cc(C)on3)CC2)cc1	-6	28	0	0	-3	-15	x
Cc1ccc(S(=O)(=O)/N=C2/NC(=O)/C(=C\c3cc(Br)cc(Br)c3O)S2)cc1	8	-7	x	1	0	3	x
Cn1cccc1/C=N/NC(=O)c1cc(-c2cccs2)nc2ccccc12	53*	-20	-2	0	-2	-15	4
C=C[C@@]1(C)CCC(/C(C)=C/C=C/C(C)(C)O)C[C@@H]1C(=C)C (stereo not given in full)	-3	5	x	0	0	-9	x
COc1cccc(C(N)c2nc(-c3cc(F)cc(F)c3)cs2)c1 (stereo not given)	x	-6	x	0	0	x	x
CCN1CCN(c2ccc(NC(=O)c3ccc4c(c3)OCCO4)cc2C)CC1	-165	-82	x	0	-3	-76	-40
Cc1noc(C)c1NC(=O)Nc1ccc2c(c1)C(=O)N([C@H](C)CO)C[C@H](C)[C@@H](CN(C)S(=O)(=O)c1c(C)noc1C)O2	-2	-10	x	0	1	5	x
COc1ccc(/C=N\NC(=O)c2ccccc2F)cc1COc1ccc(F)cc1	25	-21	2	0	1	-17	x
COc1ccc2cc(-c3ccccc3F)ncc2c1	-186	-146	0	0	3	-229	-109
CCN(CCCNC(=O)C1CCC(=O)N1Cc1ccccc1Cl)c1cccc(C)c1 (stereo not given)	-33	1	-1	0	-1	-17	x
C[C@@H](CO)NC(=O)c1ccc2c3n(nc2c1)-c1ccc(Cl)cc1CO3	-61	-122	-2	0	-1	-97	x
CCOC(=O)c1ccc(NC(=O)NCc2ccccc2)cc1	-7	-14	0	1	28	2	x
CCCCCCCCCCCCCCCC[n+]1ccc(/C=N/O)cc1	80*	-17	-1	0	15	9	54*
COc1cc(-c2noc(C)c2C#CCO)cc(OC)c1OC	-25	18	-1	0	0	9	x
COc1ccc(NC(=O)c2nc(C)c(C3(C)CC(c4ccccc4)=NO3)s2)cc1 (stereo not given)	55*	-27	0	0	0	-14	37
CC(C)(C)c1cc(CCC(=O)NCC2CCCO2)cc(C(C)(C)C)c1O (stereo not given)	-1	-38	0	0	0	-8	x
Cc1ccc(Cl)c(N/C=C/C(=O)c2ccccc2)c1	-181	-169	-2	0	3	-229	-80
Cc1ccc(-c2cn(-c3ccccc3)c(SCC(=O)NC3CCS(=O)(=O)C3)n2)cc1C (stereo not given)	-160	-91	-2	0	0	-205	-119
O=C(COC(=O)c1cc(S(=O)(=O)N2CCCC2)ccc1O)Nc1ccc(F)cc1F	70*	15	x	0	-1	18	25
COc1cc(/C=C2\C(=N)N3N=CSC3=NC2=O)ccc1OS(=O)(=O)c1ccccc1	12	-18	x	0	0	17	x
